Assay results from ChEMBL document CHEMBL3769310, “Scouting new sigma receptor ligands: Synthesis, pharmacological evaluation and molecular modeling of 1,3-dioxolane-based structures and derivatives” (Eur J Med Chem, 2016).
The source made the active and inactive calls.

Columns and labels:
[1] = target: Sigma non-opioid intracellular receptor 1 (Cavia porcellus, UniProt Q60492); test: Displacement of [3H]-(+)-pentazocine from sigma-1 receptor in guinea pig brain membranes after 150 mins by liquid scintillation counting method; type: cell membranes, Membrane
Sigma non-opioid intracellular receptor 1, sequence (Q60492 whole entry): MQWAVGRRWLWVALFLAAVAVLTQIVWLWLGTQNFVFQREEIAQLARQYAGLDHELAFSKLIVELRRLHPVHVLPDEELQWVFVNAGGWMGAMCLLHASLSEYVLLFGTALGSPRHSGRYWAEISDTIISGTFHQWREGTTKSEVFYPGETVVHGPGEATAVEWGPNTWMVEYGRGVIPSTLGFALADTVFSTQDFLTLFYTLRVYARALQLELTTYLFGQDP

[2] = Displacement of [3H]DTG from sigma-2 receptor in guinea pig brain membranes after 120 mins by liquid scintillation counting method; type: cell membranes, Cavia porcellus, Membrane
Procedure, shortened: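 Nonspecific with 5 µM DTG. Stopped with ice-cold 10 mM Tris pH 8.0, filtered on PEI-soaked GF/B, scintillation counted. Ki from duplicates, three experiments.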

[3] = target: T1, 5-hydroxytryptamine receptor 1A (Homo sapiens, UniProt P08908); test: Displacement of [3H]8-OH-DPAT from human 5-HT1A expressed in human HeLa cells after 30 mins; type: cell-based
T1 sequence (P08908 whole entry): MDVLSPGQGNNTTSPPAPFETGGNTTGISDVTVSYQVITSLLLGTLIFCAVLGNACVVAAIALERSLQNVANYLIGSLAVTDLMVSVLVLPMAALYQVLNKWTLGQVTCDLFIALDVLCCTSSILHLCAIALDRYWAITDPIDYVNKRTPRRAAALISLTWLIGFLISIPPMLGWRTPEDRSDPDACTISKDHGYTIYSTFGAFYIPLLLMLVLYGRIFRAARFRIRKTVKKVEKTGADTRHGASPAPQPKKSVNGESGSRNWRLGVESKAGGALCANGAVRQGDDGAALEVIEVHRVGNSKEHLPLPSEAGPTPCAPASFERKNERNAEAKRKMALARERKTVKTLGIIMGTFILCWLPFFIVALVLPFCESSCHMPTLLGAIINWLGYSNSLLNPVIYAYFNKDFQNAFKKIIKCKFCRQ

Cavia porcellus = species on record: Cavia porcellus; test: Selectivity ratio of Ki for sigma-1 receptor in guinea pig brain membranes to Ki for sigma-2 receptor in guinea pig brain membranes; type: cell membranes
HeLa [4] = test: Selectivity ratio of Ki for sigma-1 receptor in guinea pig brain membranes to Ki for human 5-HT1A expressed in human HeLa cells; type: cell-based
HeLa [5] = test: Selectivity ratio of Ki for sigma-2 receptor in guinea pig brain membranes to Ki for human 5-HT1A expressed in human HeLa cells; type: cell-based
Rattus norvegicus = test: Analgesic activity in Sprague-Dawley rat assessed as withdrawal latency at 1 mg/kg, sc measured after 30 to 120 mins by tail flick test; type: functional, organism-based
Procedure, shortened: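 Male Sprague-Dawley rats, 180–200 g, 8–10 per group, dosed s.c. Radiant heat tail-flick with I.R. source on lower third of tail at 25 ± 1 °C. Basal latency 3–4 s, taken as mean of three readings at 5 min intervals. Cut-off 10 s. Latencies read at 30, 45, 60, 90 and 120 min after injection; saline group as control. Blinded observers; mean ± SE, two-way ANOVA then t test.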

SMILES: c1ccc(CC2CCN(CC3COC(C4CCCCC4)(C4CCCCC4)O3)CC2)cc1 (centres undefined)
- Ki [1]: 209 nM
- pKi [2]: < 6
- Ki [3]: > 1000 nM
- Ratio Ki (Cavia porcellus): > 5
- Ratio Ki (HeLa [4]): > 5
- Ratio Ki (HeLa [5]): > 5

SMILES: c1ccc(CN2CCN(C[C@@H]3CO[C@@](c4ccccc4)(C4CCCCC4)O3)CC2)cc1 (relative stereo)
- Ki [1]: 30.9 nM
- pKi [2]: 7.75
- Ki [3]: > 1000 nM
- Ratio Ki (Cavia porcellus): 1
- Ratio Ki (HeLa [4]): > 56
- Ratio Ki (HeLa [5]): > 56

SMILES: O[C@@H]1[C@@H](CN2CCC(Cc3ccccc3)CC2)CCC1(c1ccccc1)c1ccccc1 (relative stereo)
- Ki [1]: 229 nM
- pKi [2]: 5.05
- Ki [3]: 50.1 nM
- Ratio Ki (Cavia porcellus): 39
- Ratio Ki (HeLa [4]): 0.21
- Ratio Ki (HeLa [5]): 0.21

SMILES: c1ccc(CC2CCN(CC3CCC(c4ccccc4)(c4ccccc4)O3)CC2)cc1 (centres undefined)
- Ki [1]: 174 nM
- pKi [2]: 6.69
- Ki [3]: > 1000 nM
- Ratio Ki (Cavia porcellus): 1
- Ratio Ki (HeLa [4]): > 6
- Ratio Ki (HeLa [5]): > 6

SMILES: c1ccc(CN2CCN(CCOC(c3ccccc3)c3ccccc3)CC2)cc1
- Ki [1]: 20.4 nM
- pKi [2]: 7.95
- Ki [3]: > 1000 nM
- Ratio Ki (Cavia porcellus): 1
- Ratio Ki (HeLa [4]): > 89
- Ratio Ki (HeLa [5]): > 89

SMILES: O[C@@H]1[C@@H](CN2CCN(Cc3ccccc3)CC2)CCC1(c1ccccc1)c1ccccc1 (relative stereo)
- Ki [1]: 38 nM
- pKi [2]: 7
- Ki [3]: 126 nM
- Ratio Ki (Cavia porcellus): 3
- Ratio Ki (HeLa [4]): 3
- Ratio Ki (HeLa [5]): 3

SMILES: O[C@H]1[C@@H](CN2CCC(Cc3ccccc3)CC2)CCC1(c1ccccc1)c1ccccc1 (relative stereo)
- Ki [1]: 282 nM
- pKi [2]: 5.66
- Ki [3]: 7.59 nM
- Ratio Ki (Cavia porcellus): 8
- Ratio Ki (HeLa [4]): 0.02
- Ratio Ki (HeLa [5]): 0.02

SMILES: c1ccc(CC2CCN(CC3CSC(c4ccccc4)(c4ccccc4)O3)CC2)cc1 (centres undefined)
- Ki [1]: 12 nM
- pKi [2]: 7.55
- Ratio Ki (Cavia porcellus): 2
- Ratio Ki (HeLa [4]): > 83
- Ratio Ki (HeLa [5]): > 83

SMILES: OCC(CN1CCN(Cc2ccccc2)CC1)OC(c1ccccc1)c1ccccc1 (centres undefined)
- Ki [1]: 11.2 nM
- pKi [2]: 7.75
- Ki [3]: > 1000 nM
- Ratio Ki (Cavia porcellus): 2
- Ratio Ki (HeLa [4]): > 89
- Ratio Ki (HeLa [5]): > 89

SMILES: c1ccc(CN2CCN(C[C@H]3CO[C@@](c4ccccc4)(C4CCCCC4)O3)CC2)cc1 (relative stereo)
- Ki [1]: 1.07 nM
- pKi [2]: 7.79
- Ki [3]: > 1000 nM
- Ratio Ki (Cavia porcellus): 15
- Ratio Ki (HeLa [4]): > 933
- Ratio Ki (HeLa [5]): > 933

SMILES: c1ccc(CN2CCN(CC3COC4(CCCCC4)O3)CC2)cc1 (centres undefined)
- Ki [1]: 0.741 nM
- pKi [2]: 7.46
- Ki [3]: > 1000 nM
- Ratio Ki (Cavia porcellus): 47
- Ratio Ki (HeLa [4]): > 1350
- Ratio Ki (HeLa [5]): > 1350
- Activity (Rattus norvegicus): inactive

SMILES: OCC(CN1CCC(Cc2ccccc2)CC1)OC(c1ccccc1)c1ccccc1 (centres undefined)
- Ki [1]: 200 nM
- pKi [2]: 6.56
- Ki [3]: 417 nM
- Ratio Ki (Cavia porcellus): 1
- Ratio Ki (HeLa [4]): 2.5
- Ratio Ki (HeLa [5]): 2.5

SMILES: c1ccc(CC2CCN(CCOC(c3ccccc3)c3ccccc3)CC2)cc1
- Ki [1]: 56.2 nM
- pKi [2]: 6.77
- Ki [3]: > 1000 nM
- Ratio Ki (Cavia porcellus): 3
- Ratio Ki (HeLa [4]): > 18
- Ratio Ki (HeLa [5]): > 18

SMILES: c1ccc(CC2CCN(CC3COc4ccccc4O3)CC2)cc1 (centres undefined)
- Ki [1]: 16.6 nM
- pKi [2]: 7.6

SMILES: O[C@H]1[C@@H](CN2CCN(Cc3ccccc3)CC2)CCC1(c1ccccc1)c1ccccc1 (relative stereo)
- Ki [1]: 35.5 nM
- pKi [2]: 6.62
- Ki [3]: 7.24 nM
- Ratio Ki (Cavia porcellus): 6.8
- Ratio Ki (HeLa [4]): 0.2
- Ratio Ki (HeLa [5]): 0.2

SMILES: c1ccc(CC2CCN(CC3COC(c4ccccc4)(c4ccccc4)O3)CC2)cc1 (centres undefined)
- Ki [1]: 2.19 nM
- pKi [2]: 8.2
- Ki [3]: 550 nM
- Ratio Ki (Cavia porcellus): 3
- Ratio Ki (HeLa [4]): 251
- Ratio Ki (HeLa [5]): 251

SMILES: c1ccc(CN2CCN(CC3COC(C4CCCCC4)(C4CCCCC4)O3)CC2)cc1 (centres undefined)
- Ki [1]: 3.39 nM
- pKi [2]: 8.3
- Ki [3]: > 1000 nM
- Ratio Ki (Cavia porcellus): 2
- Ratio Ki (HeLa [4]): > 29
- Ratio Ki (HeLa [5]): > 29

SMILES: c1ccc(CC2CCN(CC3CSC(c4ccccc4)(c4ccccc4)S3)CC2)cc1 (centres undefined)
- Ki [1]: 15.1 nM
- pKi [2]: 7.11
- Ki [3]: > 1000 nM
- Ratio Ki (Cavia porcellus): 5
- Ratio Ki (HeLa [4]): > 66
- Ratio Ki (HeLa [5]): > 66

SMILES: c1ccc(CN2CCN(CC3CSC(c4ccccc4)(c4ccccc4)O3)CC2)cc1 (centres undefined)
- Ki [1]: 63.1 nM
- pKi [2]: 6.67
- Ratio Ki (Cavia porcellus): 3
- Ratio Ki (HeLa [4]): > 16
- Ratio Ki (HeLa [5]): > 16

SMILES: O=C1C(CN2CCN(Cc3ccccc3)CC2)CCC1(c1ccccc1)c1ccccc1 (centres undefined)
- Ki [1]: 646 nM
- pKi [2]: 4.9
- Ki [3]: > 1000 nM
- Ratio Ki (Cavia porcellus): 20
- Ratio Ki (HeLa [4]): > 1.5
- Ratio Ki (HeLa [5]): > 1.5

SMILES: c1ccc(CN2CCN(CC3CSC(c4ccccc4)(c4ccccc4)S3)CC2)cc1 (centres undefined)
- Ki [1]: 302 nM
- pKi [2]: 5.64
- Ki [3]: > 1000 nM
- Ratio Ki (Cavia porcellus): 8
- Ratio Ki (HeLa [4]): > 3
- Ratio Ki (HeLa [5]): > 3

SMILES: c1ccc(CN2CCN(CC3COc4ccccc4O3)CC2)cc1 (centres undefined)
- Ki [1]: 15.8 nM
- pKi [2]: 7.55

SMILES: c1ccc(CC2CCN(C[C@@H]3CO[C@@](c4ccccc4)(C4CCCCC4)O3)CC2)cc1 (relative stereo)
- Ki [1]: 52.5 nM
- pKi [2]: 6.84
- Ki [3]: > 1000 nM
- Ratio Ki (Cavia porcellus): 3
- Ratio Ki (HeLa [4]): > 19
- Ratio Ki (HeLa [5]): > 19

SMILES: c1ccc(CC2CCN(C[C@H]3CO[C@@](c4ccccc4)(C4CCCCC4)O3)CC2)cc1
- Ki [1]: 56.2 nM
- pKi [2]: 6.43
- Ki [3]: > 1000 nM
- Ratio Ki (Cavia porcellus): 7
- Ratio Ki (HeLa [4]): > 18
- Ratio Ki (HeLa [5]): > 18

SMILES: c1ccc(CN2CCN(CC3COC(c4ccccc4)(c4ccccc4)O3)CC2)cc1 (centres undefined)
- Ki [1]: 1.7 nM
- pKi [2]: 8.38
- Ki [3]: > 1000 nM
- Ratio Ki (Cavia porcellus): 3
- Ratio Ki (HeLa [4]): > 589
- Ratio Ki (HeLa [5]): > 589

SMILES: c1ccc(CN2CCN(CC3CCC(c4ccccc4)(c4ccccc4)O3)CC2)cc1 (centres undefined)
- Ki [1]: 87.1 nM
- pKi [2]: 6.65
- Ki [3]: > 1000 nM
- Ratio Ki (Cavia porcellus): 3
- Ratio Ki (HeLa [4]): > 11
- Ratio Ki (HeLa [5]): > 11

SMILES: O=C1C(CN2CCC(Cc3ccccc3)CC2)CCC1(c1ccccc1)c1ccccc1 (centres undefined)
- Ki [1]: 1120 nM
- pKi [2]: 5.66
- Ki [3]: > 1000 nM
- Ratio Ki (Cavia porcellus): 2
- Ratio Ki (HeLa [4]): 1
- Ratio Ki (HeLa [5]): 1

SMILES: c1ccc(CC2CCN(CC3COC4(CCCCC4)O3)CC2)cc1 (centres undefined)
- Ki [1]: 2 nM
- pKi [2]: 7.72
- Ki [3]: 162 nM
- Ratio Ki (Cavia porcellus): 10
- Ratio Ki (HeLa [4]): 81
- Ratio Ki (HeLa [5]): 81
